Assay outcomes: PubChem, Johns Hopkins Ion Channel Center
MrgX1 antagonist: antagonists of human MrgX1 receptor, primary screen, HEK293 cells, Fluo-4 calcium flux. Mas-related G-protein coupled receptor member X1 (Homo sapiens), Q96LB2. BAM8-22 antagonism; active compounds read low. B-score at 10 µM. actives 1.3% (n = 310,000). AID 588676, 2011;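 active = calcium-response B-score plate-corrected more than 3 library SD below zero, starting fluorescence within 5 deviations, no agonist response on first addition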;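 also: peak minus trough fluorescence over baseline after final BAM8-22 challenge near maximal dose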
Target sequence (Q96LB2 whole entry, looked up): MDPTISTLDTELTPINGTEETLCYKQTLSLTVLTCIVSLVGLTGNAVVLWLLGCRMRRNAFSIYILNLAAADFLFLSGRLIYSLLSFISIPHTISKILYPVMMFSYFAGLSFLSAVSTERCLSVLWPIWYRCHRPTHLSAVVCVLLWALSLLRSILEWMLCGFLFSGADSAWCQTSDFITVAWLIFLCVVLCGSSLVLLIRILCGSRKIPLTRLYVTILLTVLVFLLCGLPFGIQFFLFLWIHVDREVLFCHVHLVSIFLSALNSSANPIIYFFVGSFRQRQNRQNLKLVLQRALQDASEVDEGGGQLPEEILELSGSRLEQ
RGS4 block: RGS4 inhibitors, primary screen, cell-based, HEK293 M3R inducible RGS4, calcium flux. Regulator of G-protein signaling 4 (Homo sapiens), P49798. Fluo-4 calcium flux; active compounds read high; triggered by carbachol at its EC20. B-score at 10 µM. actives 0.45% (n = 310,000). AID 463165, 2010;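 active = B-score, a plate-corrected calcium signal, over three deviations above library mean, with baseline fluorescence within five deviations of library mean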;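 also: RGS4 expression induced by doxycycline in cells with stable M3 receptor; B-score is computed from the integrated fluorescence ratio over baseline after carbachol; higher B-score means a larger calcium signal and so more RGS4 inhibition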
Target sequence (P49798 whole entry, looked up): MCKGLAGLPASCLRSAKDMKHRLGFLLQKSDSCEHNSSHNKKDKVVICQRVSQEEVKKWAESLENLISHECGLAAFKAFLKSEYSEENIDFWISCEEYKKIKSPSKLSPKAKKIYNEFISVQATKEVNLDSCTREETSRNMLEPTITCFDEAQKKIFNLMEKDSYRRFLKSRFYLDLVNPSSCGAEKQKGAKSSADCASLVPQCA
MrgX1 agonist: agonists of human MrgX1 receptor, primary screen, HEK293 cells, Fluo-4 calcium flux. B-score at 10 µM. Fluo-4 calcium fluorescence, agonist mode; active compounds read high. actives 0.44% (n = 310,000). Mas-related G-protein coupled receptor member X1 (Homo sapiens), Q96LB2;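 active = calcium response B-score plate-corrected fluorescence ratio at least 3 library SD, with starting fluorescence B-score inside 5 SD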
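Material – MrgX1-expressing HEK293 cells · Input – 15,000 cells seeded per well · Dosing – compound as first of three additions · Times – overnight seeding, then 1 h dark dye loading · Measured by – kinetic Fluo-4 NW fluorescence of intracellular calcium · Read-out – B-scored fluorescence response ratio · Benchmarks – positive and negative control wells on each plate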
MrgX1 allo act: positive allosteric modulators of MrgX1, primary screen, HEK293 cells, Fluo-4 calcium flux. actives 0.63% (n = 310,000). B-score at 10 µM. Mas-related G-protein coupled receptor member X1 (Homo sapiens), Q96LB2. FDSS; active compounds read high. AID 588675, 2011;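 active = plate-corrected calcium response at least 3 library SD above typical, normal starting fluorescence, not activating the receptor alone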;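 also: compound read alongside a low EC10 to EC30 dose of BAM8-22 agonist; peak minus trough fluorescence over baseline measured at the second addition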
RGS4 pot: RGS4 potentiators or activators, primary screen, cell-based, HEK293 M3R inducible RGS4, calcium flux | B-score at 10 µM | actives 0.92% (n = 310,000) | carbachol calcium flux Fluo4; active compounds read low;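 active = B-score of the integrated calcium signal more than 4 SD below the library mean, with starting fluorescence not abnormally high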;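 also: negative B-score means reduced calcium response which marks RGS4 activation or potentiation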
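Material: M3R-expressing HEK293 line, RGS4 induced by doxycycline | Schedule: Overnight RGS4 induction, 30 min dye load 37 °C, 20 min compound RT | Measured by: Fluo4 fluorescence kinetic imaging of calcium | Read-out: Integrated calcium ratio converted to B score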
RGS4 activ val: reduced carbachol calcium response, RGS4-induced M3R cells, confirmation, RGS4 activator project, cell-based, HEK293 M3R/RGS4 inducible, calcium flux, duplicate; inhibition, % at 10 µM; carbachol calcium flux Fluo4; actives 89% (n = 1,100); AID 602282, 2012; shares compounds with RGS4 pot;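 active = inhibition above 3 SD of the buffer control wells, cut at about 41% in these data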;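 also: signal is the integrated peak-minus-minimum Fluo4 fluorescence over baseline ratio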
M3R Ca counter: activity in cells without induced RGS4 expression. shares compounds with RGS4 pot. HEK293 M3R non-induced RGS4, Fluo4 calcium flux; after carbachol challenge at its EC90. inhibition, % at 10 µM. actives 82% (n = 1,100). AID 602283;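 active = inhibition exceeding 3 SD of buffer-only control wells, cut at about 26% in these data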;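 also: percent drop in integrated peak-minus-baseline over baseline Fluo4 ratio after carbachol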
The depositor's hits bear a star; i = inactive; · = not tested or not shown. Rows were chosen to be rich in hits. Some 3.5% of all compounds tested hit in one or more screens of this group.

SMILES | MrgX1 antagonist | RGS4 block | MrgX1 agonist | MrgX1 allo act | RGS4 pot | RGS4 activ val | M3R Ca counter
CC1CN=C(Nc2cccc3ccccc23)S1 (centres undefined) | i | i | i | i | -8.48* | 0.0 | 0.0
Cc1ccccc1-n1c(O)c(/C=C2/C(c3ccccc3)=Nc3ccccc32)c(=O)[nH]c1=O | i | i | i | i | i | · | ·
CCCCCCOc1ccc(CN2CCN(CCO)CC2)cc1 | i | i | i | i | -7.33* | · | ·
CN1CCC(O)(c2ccc(Cl)cc2)C(C(=O)c2ccc(Cl)cc2)C1 (centres undefined) | i | i | i | i | -9.62* | 94.0* | 65.8*
O=C1CN(O)C(c2ccccc2)=c2cc(Cl)ccc2=N1 | i | i | i | i | i | · | ·
COc1ccc(C(=O)C2CCCN(C3CSCCSC3)C2)c(C)c1 (centres undefined) | i | i | i | i | -8.8* | 86.0* | 43.8*
CC(C)n1cc(C(=O)N(CC(=O)NC(C)(C)C)Cc2ccccc2)cn1 | i | i | i | i | i | · | ·
O=C(c1ccc(Cl)cc1)C1CCCN(Cc2ccc3c(c2)OCCO3)C1 (centres undefined) | i | i | i | i | -8.66* | 91.0* | 40.8*
Clc1ccc(C(OCCN2CCCCC2)c2ccccc2)cc1 (centres undefined) | i | · | i | i | · | · | ·
CC(=O)N1N=C2C3CCN(CC3)C2C1c1ccc(F)cc1 (centres undefined) | i | i | i | i | i | · | ·
COc1ccc(CNCCc2c(C)[nH]c3ccc(OC(F)(F)F)cc23)c(OC)c1 | -4.7* | i | i | i | i | · | ·
COc1cccc(C(=O)C2CCCN(C3CCOCC3)C2)c1 (centres undefined) | i | i | i | i | i | · | ·
CCOc1cc2c(cc1OCC)-n1cccc1C(c1ccc(F)cc1)NC2 (centres undefined) | i | i | i | i | i | · | ·
CCC[N+]12CCC(CC1)C(C(O)(c1ccccc1)c1ccccc1)C2 (centres undefined) | i | i | i | i | i | · | ·
CN1CCCN(C(=O)COc2ccccc2Br)CC1 | i | i | i | i | i | · | ·
OC(C#CCN1CCOCC1)(c1ccccc1)C1CCCC1 (centres undefined) | i | i | i | i | -8.93* | 56.5* | 83.8*
C[C@@H]1C(=O)O[C@@H]2[C@H](O)C34[C@@H]5OC(=O)C3(O[C@H]3OC(=O)[C@H](O)C34[C@H](C(C)(C)C)[C@H]5O)[C@@]12O (some centres undefined) | i | i | i | i | i | · | ·
CSc1ccc(CN2CCN(Cc3ccccc3Cl)CC2)cc1 | i | i | i | i | i | · | ·
CN1CC=C(/C=C/c2ccc(-c3ccccc3)cc2)CC1 | i | i | i | i | -8.71* | 66.5* | 30.8*
O=C(Nc1ccccc1F)OC1CN2CCC1CC2 (centres undefined) | i | i | i | i | -10.4* | 51.0* | 0.0
COc1ccccc1NC(=O)c1cn(CCC#N)nc1-c1cccc(Cl)c1 | i | i | i | i | i | · | ·
Clc1ccc(OCC#CCN2CCCC2)cc1 | i | i | i | i | -9.62* | 54.0* | 0.0
COc1ccc(C(=O)C2CCCN(C3CSCCSC3)C2)c(OC)c1 (centres undefined) | i | i | i | i | -7.74* | 45.0* | 83.8*
CCCC(C)C1(CC)C(=O)NC(=O)N=C1N (centres undefined) | i | i | i | i | i | · | ·
Cc1cc(Cl)ccc1C(=O)C1CCCN(C2CCSCC2)C1 (centres undefined) | i | i | i | i | -10.4* | 90.5* | 68.8*
SMILES | MrgX1 antagonist | RGS4 block | MrgX1 agonist | MrgX1 allo act | RGS4 pot | RGS4 activ val | M3R Ca counter
O=C(c1ccco1)C12CN3CN(CN(C3)C1)C2 | i | i | i | i | i | · | ·
CNCC(=O)c1ccccc1 | i | i | i | i | i | · | ·
NC1=C([N+](=O)[O-])C(c2ccc3c(c2)OCO3)c2c(c3ccccc3oc2=O)O1 (centres undefined) | i | i | i | i | i | · | ·
CCCCn1c(C)c(C(=O)O)c2cc(OC)c3ccccc3c21 | i | i | i | i | i | · | ·
CN1C(=O)C(=Cc2ccccc2OCc2ccccc2Cl)C(=O)N(C)C1=O | i | i | i | i | i | · | ·
CCOC(=O)C1(CCc2ccccc2)CCN(Cc2cccc3cnccc23)CC1 | i | i | i | i | -10.8* | 89.0* | 58.8*
O=C(c1ccc(C(F)(F)F)cc1)C1CCCN(C2CCSCC2)C1 (centres undefined) | i | i | i | i | -12.3* | 90.5* | 48.3*
CCn1ccnc1CN1CCCC(C(=O)c2cccc(C(F)(F)F)c2)C1 (centres undefined) | i | i | i | i | -9.94* | 93.0* | 87.3*
Cc1ccc(-c2cc(-c3ccccc3)cc(-c3ccccc3)[n+]2-c2ccc(C(=O)O)cc2)cc1 | i | i | i | i | i | · | ·
COc1ccc(Cn2c(O)c(/C=N/NC(=O)c3ccncc3)c(=O)[nH]c2=O)cc1 | i | i | i | i | i | · | ·
CCN1C[C@]2(COC(=O)c3ccccc3N)CC[C@H](OC)C34[C@@H]5C[C@H]6[C@H](OC)[C@@H]5[C@](O)(C[C@@H]6OC)[C@@](O)([C@H]13)[C@@H](OC)[C@@H]42 | i | i | i | i | i | · | ·
CCOP(=S)(NN(Cc1ccccc1)C(=O)c1ccccc1)OCC | i | i | i | i | -14.3* | 0.0 | 0.0
CC(Cc1ccccc1Sc1ccccc1O)N(C)C (centres undefined) | i | i | i | i | -8.58* | 93.0* | 91.3*
O=C1NC(=O)N(c2ccc(Cl)cc2)C(=O)/C1=C\c1ccc(Sc2nc3ccccc3[nH]2)o1 | i | i | i | 16.6* | i | · | ·
Fc1ccc(C(OCCN2CCCC2)c2ccc(F)cc2)cc1 | i | i | i | i | -9.3* | 87.5* | 36.8*
CCOC(C(=O)OCCC[N+](C)(CC)CC)(c1ccccc1)c1ccccc1 | i | i | i | i | -8.71* | · | ·
